# Screening data (PubChem BioAssay)
# Rows were chosen to be rich in hits. Some 3% of all compounds tested hit in one or more screens of this group.
# Kir21 block: inhibitors of mouse Kir2.1 inward-rectifier potassium channel; HEK293-Kir2.1, FluxOR thallium flux fluorescence; stronger effect = lower value; actives 0.85% (n = 310,000); AID 1672, 2009; B-score at 10 µM;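 active means fluorescence ratio B-score at or below minus 3 SD of library scores, with starting-brightness B-score within 2 SD, cut at about -4.2 in these data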;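 further: channel flux triggered by added potassium and thallium sulfate stimulus; B-score of peak minus minimum fluorescence over baseline after thallium stimulus; more negative B-score means stronger Kir2.1 block with less thallium influx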
# Target sequence (P35561 whole entry, looked up): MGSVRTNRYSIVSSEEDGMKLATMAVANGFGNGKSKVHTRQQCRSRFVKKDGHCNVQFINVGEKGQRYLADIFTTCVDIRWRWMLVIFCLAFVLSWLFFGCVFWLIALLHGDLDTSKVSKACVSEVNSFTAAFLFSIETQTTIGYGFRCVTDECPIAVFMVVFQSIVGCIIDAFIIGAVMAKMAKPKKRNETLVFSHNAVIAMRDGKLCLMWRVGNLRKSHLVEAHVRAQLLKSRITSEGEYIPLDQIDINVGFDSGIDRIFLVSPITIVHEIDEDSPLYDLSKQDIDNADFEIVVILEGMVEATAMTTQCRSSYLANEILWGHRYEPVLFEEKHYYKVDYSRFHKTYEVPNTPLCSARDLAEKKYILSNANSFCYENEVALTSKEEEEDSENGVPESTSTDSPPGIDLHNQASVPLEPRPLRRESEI
# FID counter: compounds displacing fluorescent DNA intercalator, primary screen, artefact control for HCV NS3 helicase inhibitor project, biochemical, FID fluorescence; DNA fluorescent intercalator displacement; inhibition, % at 7.9 µM; actives 0.17% (n = 290,000); AID 1845, 2009; in the data active means inhibition above about 37%;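 further: 0% = vehicle and 100% = reference compound; higher means more ethidium bromide displaced from hairpin DNA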
# ANO1 block: TMEM16A chloride channel inhibitors, primary screen, cell-based, HTS; AID 588511, 2011; HEK293 TMEM16A/YFP iodide influx fluorescence, ionomycin; Anoctamin-1 (Mus musculus), Q8BHY3; actives 1.2% (n = 310,000); normalized B-score (activity score, 25-100; higher = stronger inhibition) at 10 µM;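 active means ratio plate-corrected score three or more library SD toward inhibition, starting fluorescence score within five deviations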;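 further: score derived from kinetic fluorescence span divided by baseline fluorescence per well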
# SR-BI DiI-HDL act: activators of SR-BI mediated DiI-HDL uptake, primary screen, ldlA[mSR-BI] CHO cells, DiI fluorescence; activation, % at 12.5 µM; actives 0.096% (n = 320,000); 3 h; 100 = double the neutral-control signal;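 active means mean replicate activation of at least 60% and every replicate at or above 60%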;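 further: 0% = median plate neutral-control signal and 100% = twice that signal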
#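 Test system: SR-BI-overexpressing, LDLR-lacking CHO cells; Medium: Ham's F12 with 0.5% BSA, HEPES 25 mM, pH 7.4; Schedule: 3 h, 37 °C; Technique: bottom-read fluorescence, 550/595 nm.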
# TMEM16A act: TMEM16A chloride channel activators or potentiators, primary screen, cell-based, HTS; actives 0.3% (n = 340,000); B-score at 10 µM; HEK293 TMEM16A/YFP-H148Q/I152L, iodide quench fluorescence; stronger effect = lower value;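 active means fluorescence-ratio B-score plate-corrected deviation score at least 3 library SD below zero, with starting fluorescence score within 5 deviations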;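 further: channel opened by trigger with iodide after compound preincubation; score built on the fluorescence ratio of max minus min over baseline; more negative score means more quench and so TMEM16A activation or potentiation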
# SR-BI HDL uptake: inhibitors of SR-BI mediated HDL lipid uptake, primary screen, ldlA[mSR-BI] cells, fluorescence, single point; Scavenger receptor class B member 1 (Mus musculus), Q61009; inhibition, % at 12.5 µM; ldlA[mSR-BI] CHO cells, DiI-HDL uptake fluorescence, 3 h; actives 0.96% (n = 320,000);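 active means mean replicate inhibition of at least 70% and a set share of replicates each scoring 70 or more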;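 further: 0% = median of neutral control wells and 100% = median of positive control wells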
# hERG ctr: hERG channel inhibition, counter-screen for Kir2.1 inhibitor project, cell-based, thallium flux | shares compounds with Kir21 block | actives 20% (n = 320) | inhibition, % at 10 µM | hERG-expressing cells | AID 2236, 2010;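 further: host cells are CHO cells stably expressing hERG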
# KCNK9 inh: KCNK9 channel inhibition, selectivity assay for Kir2.1 inhibitor project, cell-based; shares compounds with Kir21 block; KCNK9-expressing cells, ion flux inhibition; inhibition, % at 10 µM; actives 5% (n = 320); AID 2329, 2010
# Kir2-1 patch inh: mouse Kir2.1 channel blockers, Kir2.1 inhibitor project, cell-based, secondary, automated electrophysiology; Kir2.1 cells, automated patch-clamp current inhibition; shares compounds with Kir21 block; inhibition, % at 25 µM; actives 71% (n = 320)
# * hit, by the source's call; i = inactive; ? = inconclusive; · = no result given. Unless noted, how the calls were made is not given here.
SMILES,Kir21 block,FID counter,ANO1 block,SR-BI DiI-HDL act,TMEM16A act,SR-BI HDL uptake,hERG ctr,KCNK9 inh,Kir2-1 patch inh
CC(=O)N1CCN(C(=O)c2ccc(S(=O)(=O)Nc3cccc(C(F)(F)F)c3)cc2)CC1,4,·,i,11,i,-11,i,i,i
CNCCC1Sc2ccccc2Oc2ccccc21 (stereo unspecified),-5.9*,23,i,5,i,-5,i,i,1.9%*
CC(=O)Nc1ccc(C(=O)OCCc2ccccc2)cc1,-1.1,-2,i,0,i,0,·,·,·
Cc1onc(-c2ccccc2Cl)c1C(=O)c1ccccc1,-6.4*,-14,i,-12,i,12,i,i,11%*
CCOc1ccc(OCC)c(NC(=O)CN2CCN(CC(=O)NC(C)C)CC2)c1,-0.05,-17,i,12,i,-12,·,·,·
Cc1cc(C(=O)Cn2nnc(-c3ccc(Cl)cc3)n2)c(C)n1-c1ccccc1,-0.51,-7,i,2,i,-2,·,·,·
CCc1ccc(S(=O)(=O)NCCOc2cccc3cccnc23)cc1,-7*,-38,i,-9,i,9,i,i,i
Cc1[nH]n(C2=NCCS2)c(=O)c1N=Nc1ccccc1,-0.12,0,i,35,i,-35,·,·,·
Cc1ccc(NC(=O)c2nc(S(=O)(=O)Cc3ccccc3C)ncc2Cl)cc1C,1.8,-33,i,13,i,-13,·,·,·
CC1(C)CC(=O)CC2(C1)NCC(c1ccccc1)c1c2[nH]c2ccccc12 (stereo unspecified),-0.73,-21,i,-11,i,11,·,·,·
COc1cccc(CN2CC(C(=O)NCCn3ccc(C)n3)CCC2=O)c1 (stereo unspecified),1.5,-9,i,25,i,-25,·,·,·
C(=N\Nc1nc2ccccc2[nH]1)/c1cccc2nccnc12,0.66,14,i,-9,i,9,·,·,·
Clc1cccc(-c2nc(NCCN3CCOCC3)c3ccccc3n2)c1,0,9,i,-23,i,23,·,·,·
CC(=O)c1cccc(NCC(=O)N2CCN(S(=O)(=O)c3ccccc3)CC2)c1,·,·,·,17,i,-17,·,·,·
O=C(Oc1ccc(C(=S)N2CCOCC2)cc1)c1ccccc1F,-7.6*,-26,i,5,i,-5,i,i,i
O=C(CCCN1CCC(O)(c2ccc(Cl)cc2)CC1)c1ccc(F)cc1,-5.5*,27,i,-9,i,9,·,i,55%*
CN(C)C(CNC(=O)CCc1nc2cc(Cl)ccc2n(Cc2ccccc2)c1=O)c1ccccc1 (stereo unspecified),-6.4*,·,i,-22,i,22,71%*,i,i
O=C(c1ccco1)N(CCC(c1ccccc1)c1ccco1)Cc1ccco1 (stereo unspecified),-6.1*,-35,i,-2,i,5,i,48%*,i
COc1ccc(CNCc2ccc(OC)c3ccccc23)cc1,-14*,0,i,1,i,-1,i,i,8.1%*
COC(=O)c1ccc(COc2ccc(/C=N/Nc3nc(C)cc(=O)[nH]3)cc2)cc1,-1.4,-11,i,·,i,·,·,·,·
CN(C(=O)c1ccno1)c1nnc(-c2cnccn2)s1,-0.04,-1,i,3,i,-3,·,·,·
Brc1cc2c(cc1Br)OCCOCCOCCOCCO2,0.74,-11,i,41,i,-41,·,·,·
CC(C)N(Cc1ccccc1)S(=O)(=O)c1ccc(Cl)nc1,-6.9*,·,i,26,i,-26,i,i,33%*
CC(=NNC(=O)c1cccc(S(=O)(=O)N2CCOCC2)c1)c1ccc(Cl)cc1,·,·,·,-33,i,33,·,·,·
Cc1cc(C)nc(N/N=C/c2sccc2C)n1,-0.98,-2,i,-18,i,18,·,·,·
SMILES,Kir21 block,FID counter,ANO1 block,SR-BI DiI-HDL act,TMEM16A act,SR-BI HDL uptake,hERG ctr,KCNK9 inh,Kir2-1 patch inh
CNC(=O)c1c(NC(=O)c2ccc(N3C(=O)CCC3=O)cc2)sc2c1CCC(C)C2 (stereo unspecified),-0.94,-9,i,-58,i,58,·,·,·
COc1ccc(CN2CCCC(C(=O)c3ccc4c(c3)OCO4)C2)c(F)c1 (stereo unspecified),-6.4*,18,i,22,i,-22,46%*,i,23%*
O=C(COC(=O)CC1Sc2ccccc2NC1=O)NCc1ccccc1 (stereo unspecified),1.2,·,i,3,i,-3,·,·,·
Cc1ccc(-c2cc(C(=O)N/N=C/c3ccoc3)c3ccccc3n2)cc1,0,-26,i,·,i,?,·,·,·
CSc1ccc(NC(=O)NCCCN2CCC(Cc3ccccc3)CC2)cc1,-6*,21,i,18,i,-18,75%*,i,20%*
CCCCCCCn1c(=N)n(CC(=O)c2ccco2)c2ccccc21,-10*,8,i,3,i,-3,67%*,i,6.9%*
CN(Cc1ccccc1F)C(=O)c1cccc(NC(=O)CC2SC(N3CCCCC3)=NC2=O)c1 (stereo unspecified),·,·,·,-22,i,22,·,·,·
Cc1ccc([N+](=O)[O-])cc1S(=O)(=O)NCC1COc2ccccc2O1 (stereo unspecified),-6.4*,8,i,-26,i,26,i,36%*,11%*
COc1cc(CNCc2ccccn2)ccc1OCc1ccc(Cl)cc1Cl,-6*,28,i,-13,i,13,65%*,i,34%*
COc1ccc(CCN(C)C(=O)c2oc3ccccc3c2C)cc1OC,-6.5*,·,i,20,i,-20,i,i,61%*
CCOc1nc(C)cc(C)c1S(=O)(=O)c1ccc(Cl)cc1,-6.4*,-15,i,-31,i,31,i,i,i
